ATG4B inhibitor: ATG4B protease inhibitors, primary screen, biochemical, fluorescence, uHTS | 340,000 tested, 0.51% active | AID 504462, 2011 | inhibition, % at 8.33 µM | ATG4B cleavage of LC3-PLA2, NBD-HPC fluorescence, 1 h; in the data active = inhibition above about 40%
Granule exo inh: LAMP-1 surface exposure blockers, TALL-104 cells – cell-based, flow cytometry, MLPCN library, primary screen; TALL-104 LAMP-1 surface exposure; cells stimulated with thapsigargin and PMA; inhibition, % at 10 µM; 360,000 tested, 0.66% active; AID 651702, 2012;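 active = inhibition above about 55%, limit read from the data; inconclusive = no clear call, values can overlap the other calls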
NRP1-CendR mod: modulators of CendR peptide binding to NRP-1, primary screen, biochemical, fluorescence polarization, uHTS; inhibition, % at 25 µM; 360,000 tested, 0.85% active; FAM-RPARPAR peptide binding to NRP-1; Neuropilin-1 (Homo sapiens), O14786;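 active = inhibition or corrected inhibition above about 18%, plus a signal ratio from 0.5 to 1.5, limit read from the data, passing the limit was not always enough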
Target sequence (O14786 whole entry, looked up): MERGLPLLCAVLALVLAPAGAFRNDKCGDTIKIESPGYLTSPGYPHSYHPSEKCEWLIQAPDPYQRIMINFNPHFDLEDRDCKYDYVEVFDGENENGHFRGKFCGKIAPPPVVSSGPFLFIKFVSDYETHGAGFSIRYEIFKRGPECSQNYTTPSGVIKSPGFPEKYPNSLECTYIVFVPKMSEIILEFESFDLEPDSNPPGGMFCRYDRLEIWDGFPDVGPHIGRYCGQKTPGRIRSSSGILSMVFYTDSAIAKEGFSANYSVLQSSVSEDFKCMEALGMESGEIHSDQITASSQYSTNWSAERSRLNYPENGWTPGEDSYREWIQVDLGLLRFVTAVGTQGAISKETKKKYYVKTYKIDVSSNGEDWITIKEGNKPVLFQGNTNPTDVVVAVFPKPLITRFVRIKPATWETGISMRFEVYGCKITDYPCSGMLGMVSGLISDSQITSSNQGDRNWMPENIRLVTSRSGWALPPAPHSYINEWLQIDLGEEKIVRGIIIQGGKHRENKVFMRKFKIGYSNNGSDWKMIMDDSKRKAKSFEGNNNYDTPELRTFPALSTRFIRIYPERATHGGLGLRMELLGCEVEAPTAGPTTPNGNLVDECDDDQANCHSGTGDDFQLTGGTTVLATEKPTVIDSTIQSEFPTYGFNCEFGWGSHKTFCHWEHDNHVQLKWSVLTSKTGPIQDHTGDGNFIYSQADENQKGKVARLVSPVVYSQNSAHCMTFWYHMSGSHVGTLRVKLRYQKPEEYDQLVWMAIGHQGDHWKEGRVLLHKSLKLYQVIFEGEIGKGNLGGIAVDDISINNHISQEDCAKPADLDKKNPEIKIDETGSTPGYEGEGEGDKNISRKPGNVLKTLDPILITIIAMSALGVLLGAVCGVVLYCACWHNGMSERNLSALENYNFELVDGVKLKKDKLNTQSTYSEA
Arrestin-AP2 inh: inhibitors of beta-arrestin/AP2 binding, primary screen, biochemical, GPCR trafficking, flow cytometry; FITC-arrestin peptide / GST-AP2 beads; AP2 beta2 appendage carries R879A mutation; beta-arrestin 1 C-terminal peptide binding to AP2 beta2-adaptin appendage (human); 340,000 tested, 0.31% active; inhibition, % at 10 µM; AID 504490, 2011;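 active = inhibition above a set limit, near 3 SD of compounds lacking own fluorescence, cut at about 54% in these data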;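 also: plate controls were DMSO wells for no effect and 5 µM unlabelled arrestin peptide for full effect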
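System: GST-AP2 R879A glutathione beads; medium: PBS, Tween 20 0.05%, BSA 0.1%; reagent: fluorescein-tagged arrestin peptide at 50 nM final; schedule: pre-incubation 12 min, peptide binding 1 h, room temperature; detection: flow cytometry, FL1 (488/535 nm); read-out: inhibition as reduced fluorescein signal on beads, percent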
ABCB6 inh 2: ABCB6 transporter inhibitors, primary screen, K562-ABCB6 cells, flow cytometry, MLPCN library | fluorescence ratio to DMSO, % at 10 µM | ATP-binding cassette sub-family B member 6 (Homo sapiens), Q9NP58 | K562-ABCB6 porphyrin accumulation, 1 h; hits give low values | 360,000 tested, 0.19% active | AID 602162, 2011;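 active = fluorescence ratio to DMSO below 75%, the collection mean minus 3 SD; inconclusive = too few cells collected in the well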;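 also: signal is porphyrin accumulated inside mitochondria; 100% equals median channel fluorescence of DMSO control wells; lower ratio means ABCB6 inhibition with less porphyrin fluorescence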
Myeloid diff 2: induction of myeloid progenitor differentiation, primary screen, cell-based, flow cytometry, MLPCN library. ER-HoxA9 myeloid progenitors, lysozyme-GFP differentiation. calls only at 10 µM. 360,000 tested, 1% active. AID 624256, 2012;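 active = normalized GFP-positive differentiation at or above the plate's own cutoff, the solvent-only control mean plus 3 SD; inconclusive = no clear call, values can overlap the other calls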;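 also: cells exposed to compound for four days before flow analysis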
Myeloid diff CP1: inducers of myeloid progenitor differentiation, confirmation, cell-based, GFP/Mac1 flow cytometry, cherry pick 01; shares compounds with Myeloid diff 2; ER-HoxA9 myeloid progenitors, GFP/Mac1 double-positive flow; calls only; 2,300 tested, 2% active; AID 651706, 2012;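 active = share of green or green-and-red cells above 9 and 9% in run 1 or 4 and 3% in run 2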
GFP autofluor: compound fluorescence in myeloid differentiation counter-screen; shares compounds with Myeloid diff 2; ER-HoxA9 myeloid progenitors, no estrogen, GFP autofluorescence flow cytometry; vehicle wells 0%, positive control 100%; fluorescence response, % (concentration not given with the values); 2,300 tested, 7.4% active;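 active = over 5% cells positive for green fluorescent reporter, or over 2% positive for both it and APC stain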;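 also: range taken on the double positive population between DMSO and positive control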
The depositor's hits bear a star; i = inactive; ? = inconclusive; . = no result given; + = active, no number. An excerpt weighted towards active compounds, which were near 3.3% of everything screened.

SMILES	ATG4B inhibitor	Granule exo inh	NRP1-CendR mod	Arrestin-AP2 inh	ABCB6 inh 2	Myeloid diff 2	Myeloid diff CP1	GFP autofluor
CCC(C)N(C(=O)CSc1nnc(NC(C)C)s1)C1CCS(=O)(=O)C1 (centres undefined)	0	4	-6	-5	92	i	.	.
CCOc1ccccc1N1CC(C(=O)N(CC)CC(=O)Nc2ccc3c(c2)OCCO3)CC1=O (centres undefined)	0	-1	8	2	102	i	.	.
Cc1ccc(S(=O)(=O)NCCCCCC(=O)NCCc2ccccc2)cc1	-2	5	12	28	96	i	.	.
Cc1ccc(Cl)cc1N1CCN(Cc2nc3c(c(=O)[nH]c(=O)n3C)n2CCc2ccccc2)CC1	0	4	10	8	104	i	i	0
COc1cc(OC)c(OC)cc1CN1CCN(Cc2ccc(SC)cc2)CC1	-8	1	10	-7	96	i	.	.
Cc1cc(=O)n(CNC(=O)c2ccccc2)c(=S)[nH]1	-2	9	5	1	90	i	i	3
C/C(N)=C(/C#N)C(=O)COC(=O)c1cc(C)n(-c2ccc(F)cc2)c1C	-11	1	6	-4	94	+	+	0
COc1cc(NC(=O)N[C@H](C(=O)O)C(C)C)cc(OC)c1	2	-2	-3	8	105	+	i	0
OC1(CN2CCOCC2)C2CN3CCN(C2)CC1(c1ccccc1)C3 (centres undefined)	2	1	-3	.	95	+	i	0
C/C(=N\NC(=O)C1=NNC(=O)C1C)c1cccs1 (centres undefined)	-2	-2	3	3	106	i	.	.
COc1ccc(NS(=O)(=O)c2ccc3oc(SC4CCOC4=O)nc3c2)cc1 (centres undefined)	-11	1	-2	13	94	i	i	0
Cc1cc(C)nc(/N=C(\N)Nc2ccccc2-c2ccccc2)n1	3	0	11	5	96	+	i	0
COc1ccc(/C=C(/NC(=O)c2ccco2)C(=O)N2CCCCC2)cc1	6	-1	6	-8	99	?	.	.
O=S1(=O)[C@H]2C[C@@H]3C=C[C@@]2(CN1Cc1ccccc1F)O3	-2	10	4	8	99	i	.	.
CCCC1OC(c2ccco2)OCC1CC (centres undefined)	2	8	-3	8	97	i	.	.
c1ccc(Sc2ncccn2)nc1	0	-1	2	1	104	i	.	.
Cc1cccc(CN2C(=O)/C(=C\c3ccc(C(=O)NCCN4CCOCC4)cc3)Sc3ccccc32)c1	-7	12	-4	19	98	i	.	.
COc1cccc(-c2ccc(NC(=O)C3CCCN(Cc4cccc(C)n4)C3)cc2)c1 (centres undefined)	.	10	-11	.	94	i	i	0
N#C/C(=C\c1ccc(-c2ccc([N+](=O)[O-])cc2)o1)C(=O)Nc1nc(-c2cccs2)cs1	6	-4	-19	0	138	+	i	0
COc1ccc(C2/C=C\CN3CCC[C@H]3C(=O)N2Cc2ccc(F)cc2)cc1 (some centres undefined)	1	2	-41	10	100	i	.	.
Clc1cccc(CNc2ccn3nc(-c4ccc(OCc5ccccc5)cc4)cc3n2)c1	.	11	-8	.	80	+	i	1
COc1cc(S(=O)(=O)N2CCOCC2)ccc1NC(=O)CSc1n[nH]c(=O)[nH]c1=O	-4	-3	-2	-6	96	i	.	.
COc1cccc(N/C=C/c2onc(C)c2[N+](=O)[O-])c1	2	-1	-8	2	146	i	.	.
COc1ccc(C2CC(=O)C(C=NCCN3CCN(C(=S)Nc4ccccc4)CC3)=C(O)C2)cc1OC (centres undefined)	-10	-1	0	7	101	i	.	.
COc1ccc(S(=O)(=O)NC2CCc3ccccc32)cc1OC (centres undefined)	-1	7	3	-7	100	i	.	.
SMILES	ATG4B inhibitor	Granule exo inh	NRP1-CendR mod	Arrestin-AP2 inh	ABCB6 inh 2	Myeloid diff 2	Myeloid diff CP1	GFP autofluor
COc1ccc(NS(=O)(=O)c2cccc(C(=O)NNC(=O)c3cc(S(N)(=O)=O)ccc3OC)c2)cc1	-3	-2	-4	7	98	i	.	.
O=C(N/N=C/c1ccncc1)c1cc([N+](=O)[O-])cc([N+](=O)[O-])c1O	2	1	0	29	101	i	i	0
Cc1ccc(S(=O)(=O)NC(=O)C2(C)CCN2C(=O)C2(c3ccc(Cl)cc3)CCC2)cc1 (centres undefined)	.	-5	-2	.	100	i	.	.
COc1ccc(OC)c(NC(=O)c2ccc(-c3cccs3)cc2)c1	-2	-3	3	3	105	i	.	.
N#CCCSc1nc(N2CCOCC2)c2c(c1C#N)CCCC2	-8	-2	4	9	92	i	i	0
O=C(CCNC(=O)c1ccc(Br)cc1)Nc1ccc(S(=O)(=O)Nc2ncccn2)cc1	2	10	-24	-7	99	i	.	.
Cc1cc(N2CCCC2)ccc1/C=C1\NC(=S)N(C)C1=O	31	-1	-42	-12	250	i	i	51*
Nc1cc(Cl)ccc1Oc1ccccc1	1	-2	6	25	105	i	.	.
O=c1c2ccccc2nc2n1-c1ccccc1CCC2	3	0	0	-5	98	i	.	.
Cc1cccc(-n2c(CNC(=O)COc3ccccc3)nnc2SCC(=O)Nc2nccs2)c1	-2	3	11	4	96	i	i	5.4*
Cc1ccc2nc(Cl)c(C3CC(c4ccco4)=NN3C(=O)CCCC(=O)O)cc2c1 (centres undefined)	0	1	-1	-1	97	i	.	.
